Source: ChEMBL document CHEMBL4364279, “Design, synthesis, in-silico and biological evaluation of novel chalcone-O-carbamate derivatives as multifunctional agents for the treatment of Alzheimer's disease” (Eur J Med Chem, 2019)
Activity calls are given as the source filed them. The rule behind the calls is not given here.

Experiments:
[1] = molecular target: Cholinesterase (Equus caballus) (UniProt P81908); assay: Reversible inhibition of equine serum BuChE assessed as enzyme activity at 0.1 times IC50 using butyrylthiocholine iodide as substrate by Ellman's method relative to control; set-up: scale not given: the % may be the effect or the level left
Procedure, shortened: (§1)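 Reversibility tested by recovery of equine serum BuChE activity after dilution of inhibitor, with activity monitored over time up to 240 min by the Ellman method (DTNB read at 412 nm). Activity expressed relative to untreated control. Three independent experiments.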

[2] = molecular target: Cholinesterase (Equus caballus) (UniProt P81908); assay: Reversible inhibition of equine serum BuChE assessed as enzyme activity at 0.1 times IC50 using butyrylthiocholine iodide as substrate measured at 120 mins by Ellman's method relative to control; set-up: scale not given: the % may be the effect or the level left; procedure, shortened: as §1
[3] = molecular target: Cholinesterase (Homo sapiens) (UniProt P06276); assay: Reversible competitive inhibition of BuChE (unknown origin) assessed as […] at 1 to 6 uM using butyrylthiocholine iodide as susbtrate
[4] = molecular target: T1, Amine oxidase [flavin-containing] A (Homo sapiens, UniProt P21397); assay: Inhibition of recombinant human MAO-A expressed in baculovirus infected BTI insect cells at 12.5 uM using kynuramine as substrate measured after 30 mins by fluorescence based assay relative to control; settings: 0.5 h
T1 sequence (P21397 whole entry): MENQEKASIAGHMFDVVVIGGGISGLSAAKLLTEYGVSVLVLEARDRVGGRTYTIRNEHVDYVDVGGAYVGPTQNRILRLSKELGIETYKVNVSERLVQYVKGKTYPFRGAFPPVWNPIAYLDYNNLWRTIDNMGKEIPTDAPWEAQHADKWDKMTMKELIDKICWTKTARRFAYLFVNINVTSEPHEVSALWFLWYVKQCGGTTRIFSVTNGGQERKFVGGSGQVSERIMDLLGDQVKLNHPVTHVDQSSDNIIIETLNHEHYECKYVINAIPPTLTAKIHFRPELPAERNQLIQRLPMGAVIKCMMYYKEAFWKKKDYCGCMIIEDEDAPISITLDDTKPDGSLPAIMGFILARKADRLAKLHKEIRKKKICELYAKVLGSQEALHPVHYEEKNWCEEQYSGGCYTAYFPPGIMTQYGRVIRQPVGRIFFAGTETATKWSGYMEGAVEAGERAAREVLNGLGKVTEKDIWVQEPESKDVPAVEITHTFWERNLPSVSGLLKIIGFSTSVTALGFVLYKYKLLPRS

[5] = Disaggregation of Cu2+ induced preformed fibrils of amyloid beta (1 to 42) (unknown origin) at 25 uM preincubated with Cu2+ for 24 hrs followed by compound addition and measured after 24 hrs by thioflavin-T based fluorescence assay relative to control
Procedure, shortened: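 Aβ1-42 (25 µM) and Cu2+ (25 µM) preincubated at 37 °C for 24 h, then compound (25 µM) added and incubated a further 24 h at 37 °C. ThT (5 µM in 50 mM glycine-NaOH, pH 8.5) added; fluorescence at ex 446/em 490 nm, background subtracted, % vs no-compound control. Three independent experiments.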

[6] = Metal chelating activity of the compound assessed as formation of Fe2+-compound complex at 37.5 uM after 30 mins by UV-vis absorption spectra analysis
Procedure, shortened: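 Metal binding examined by plate-reader absorbance scan using CuCl2, ZnCl2, AlCl3, FeSO4, CuCl and Fe(NO3)3 as metal sources.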

[7] = Toxicity in Kunming mouse assessed as abnormal behavior at 20 to 500 mg/kg measured up to 14 days; assay type: organism-based; settings: in vivo, 336 h
[8] = test system: Mus musculus; assay: Effect on total arm entries in Kunming mouse model of scopolamine-induced cognitive impairment in at 2.6 to 23.4 mg/kg, ig pretreated for 30 min followed by scopolamine challenge and measured after 30 mins by Y-maze test; assay type: ADME, organism-based; settings: in vivo, po, 0.5 h

Cholinesterase (Equus caballus), sequence (P81908 whole entry): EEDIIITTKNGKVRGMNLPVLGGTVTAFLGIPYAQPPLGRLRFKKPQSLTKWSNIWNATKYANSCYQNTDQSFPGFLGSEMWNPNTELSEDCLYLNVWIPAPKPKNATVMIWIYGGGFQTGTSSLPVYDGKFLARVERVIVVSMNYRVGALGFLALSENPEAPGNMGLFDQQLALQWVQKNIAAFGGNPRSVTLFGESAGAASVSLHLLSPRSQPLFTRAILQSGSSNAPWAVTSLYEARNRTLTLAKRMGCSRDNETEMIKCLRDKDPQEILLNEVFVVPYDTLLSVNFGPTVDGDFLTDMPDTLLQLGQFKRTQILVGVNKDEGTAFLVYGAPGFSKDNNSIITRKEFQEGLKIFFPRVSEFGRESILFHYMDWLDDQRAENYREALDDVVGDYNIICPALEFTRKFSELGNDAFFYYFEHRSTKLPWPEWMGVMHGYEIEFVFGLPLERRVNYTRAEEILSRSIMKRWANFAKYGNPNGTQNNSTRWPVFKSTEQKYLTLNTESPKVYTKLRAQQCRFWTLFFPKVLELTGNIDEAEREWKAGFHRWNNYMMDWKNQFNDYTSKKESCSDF
Cholinesterase (Homo sapiens), sequence (P06276 whole entry): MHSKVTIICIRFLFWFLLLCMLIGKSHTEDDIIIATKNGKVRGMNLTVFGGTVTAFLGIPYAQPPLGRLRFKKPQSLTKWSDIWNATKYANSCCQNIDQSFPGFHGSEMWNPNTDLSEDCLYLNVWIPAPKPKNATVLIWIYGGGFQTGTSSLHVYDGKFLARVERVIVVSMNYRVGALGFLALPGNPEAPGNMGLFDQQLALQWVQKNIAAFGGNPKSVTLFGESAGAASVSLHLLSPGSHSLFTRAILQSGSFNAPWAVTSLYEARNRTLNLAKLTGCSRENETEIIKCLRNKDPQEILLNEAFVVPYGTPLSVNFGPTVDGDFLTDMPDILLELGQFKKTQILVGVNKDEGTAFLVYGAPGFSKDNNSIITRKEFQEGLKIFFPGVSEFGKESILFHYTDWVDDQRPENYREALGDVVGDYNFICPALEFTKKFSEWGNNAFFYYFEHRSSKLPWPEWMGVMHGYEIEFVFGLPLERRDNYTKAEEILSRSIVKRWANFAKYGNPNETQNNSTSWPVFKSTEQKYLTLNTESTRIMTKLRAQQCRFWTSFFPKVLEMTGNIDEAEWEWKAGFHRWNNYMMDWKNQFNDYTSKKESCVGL

CCN(C)C(=O)Oc1cccc(/C=C/C(=O)c2ccccc2O)c1
Activity [1]: 50.8% | Activity [2]: < 75.1% | inhibition [3]: Active | inhibition at 12.5 µM [4]: 16.4% | Activity [5]: 83.1% | Activity [6]: inactive | Activity [7]: Non-Toxic | Activity [8]: Non-Toxic
